Screening results as filed in PubChem.
Most compounds without a hit are left out; they make up all but 4.2% or so of the library.
KCNQ1 act: potentiators or activators of human KCNQ1 potassium channel; CHO-K1 KCNQ1, thallium flux FluxOR fluorescence; stronger effect = higher value; B-score at 10 µM; hit rate 0.35% among 310,000;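 active = fluorescence ratio B-score, a plate-corrected score, at least three library SD, with initial intensity B-score within 5 SD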
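System: CHO-K1 cells stably expressing KCNQ1 / Medium: assay buffer for compound exposure, DMSO matched across wells / Reagent: thallium- and potassium-containing depolarizing buffer / Compound: one concentration, matched DMSO / Incubation: 20 min compound pretreatment at room temperature / Measured by: kinetic FluxOR fluorescence, 10 s baseline plus 110 s post-stimulus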
KCNQ1 block: inhibitors of human KCNQ1 potassium channel; P51787; CHO-K1 KCNQ1, FluxOR thallium flux fluorescence; stronger effect = higher value; B-score at 10 µM; hit rate 1.3% among 310,000; AID 2642;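 active = compounds whose thallium flux B-score, printed positive for inhibition, exceeds three library SD while starting fluorescence stays within three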;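 note: channel opened by potassium depolarization with thallium stimulus after 20 min compound exposure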
KCC2 mod: modulates chloride dependent transport by human KCC2. hit rate 2.2% among 190,000. B-score of Tl+ flux slope (higher = more flux/activation; lower = inhibition) at 10 µM. KCC2 cells, thallium flux FluoZin-2 fluorescence. Q9H2X9;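 active = thallium flux slope and its plate-corrected score both differing from the plate sample mean at a set confidence after two filtering rounds, in either direction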;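 note: slope of fluorescence scaled to starting intensity during 10 to 20 s after thallium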
hERG protect: hERG (human) protection from proarrhythmic block. CHO-hERG, FluxOR thallium flux, dofetilide IC70 present. activation (rescue from dofetilide block), less the hit threshold, % at 10 µM. Q12809. hit rate 0.51% among 310,000;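 active = activation above the mean of controls blocked by dofetilide plus 5 SD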;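 note: thallium influx through hERG after potassium depolarization seen as dye fluorescence rise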
Target sequence (Q12809 whole entry, looked up): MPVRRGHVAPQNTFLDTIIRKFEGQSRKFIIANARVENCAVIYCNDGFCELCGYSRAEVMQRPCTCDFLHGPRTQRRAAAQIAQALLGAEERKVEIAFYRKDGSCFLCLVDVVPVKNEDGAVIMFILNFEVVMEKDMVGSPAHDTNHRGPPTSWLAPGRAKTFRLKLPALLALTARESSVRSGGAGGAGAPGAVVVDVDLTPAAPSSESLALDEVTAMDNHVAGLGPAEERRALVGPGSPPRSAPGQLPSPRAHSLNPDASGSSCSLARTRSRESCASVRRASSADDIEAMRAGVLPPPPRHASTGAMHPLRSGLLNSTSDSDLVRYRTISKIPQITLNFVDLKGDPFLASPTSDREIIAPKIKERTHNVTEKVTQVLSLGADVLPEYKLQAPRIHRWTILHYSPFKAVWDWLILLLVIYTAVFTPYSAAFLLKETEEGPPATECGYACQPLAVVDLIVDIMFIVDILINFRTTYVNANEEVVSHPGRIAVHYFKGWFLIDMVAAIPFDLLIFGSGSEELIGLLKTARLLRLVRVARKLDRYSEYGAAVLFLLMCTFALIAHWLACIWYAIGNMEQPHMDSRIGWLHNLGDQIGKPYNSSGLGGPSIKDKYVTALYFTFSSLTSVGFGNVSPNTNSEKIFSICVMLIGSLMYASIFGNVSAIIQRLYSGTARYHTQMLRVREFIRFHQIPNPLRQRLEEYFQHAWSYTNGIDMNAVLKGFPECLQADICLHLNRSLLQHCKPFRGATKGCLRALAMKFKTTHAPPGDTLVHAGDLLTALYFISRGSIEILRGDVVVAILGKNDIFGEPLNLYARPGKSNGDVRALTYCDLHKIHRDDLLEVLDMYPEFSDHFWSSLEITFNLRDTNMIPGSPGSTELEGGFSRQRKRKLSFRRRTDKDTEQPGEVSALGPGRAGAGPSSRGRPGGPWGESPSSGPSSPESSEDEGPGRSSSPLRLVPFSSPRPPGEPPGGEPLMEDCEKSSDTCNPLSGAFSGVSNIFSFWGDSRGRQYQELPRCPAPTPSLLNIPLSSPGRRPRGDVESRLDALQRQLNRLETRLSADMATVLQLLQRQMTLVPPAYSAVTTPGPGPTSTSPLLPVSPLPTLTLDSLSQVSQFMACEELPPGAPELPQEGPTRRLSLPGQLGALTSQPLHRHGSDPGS
AI-2 QS mod: Vibrio harveyi AI-2 quorum sensing modulation; Vibrio harveyi JMH597 AI-2 luminescence/OD600 ratio, 9 h; stronger effect = lower value; strain lacks LuxN and CqsS sensors; 0 = neutral-control median; activity change, % at 7.5 µM; hit rate 0.4% among 300,000; AID 2094; in the data active = activity change below about -75%, passing the limit was not always enough;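 note: luminescence divided by OD600 gain over 9 h not by final OD600 alone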
SUMO Mot1 rescue: SUMOylation pathway inhibition by Mot1-301 growth rescue | hit rate 1% among 320,000 | S. cerevisiae Mot1-301 growth rescue, ATP luminescence, 38.5C; percent above DMSO median, 100 means doubled | AID 2716 | growth rescue, % at 18.8 µM;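 active = every valid replicate shows activation above 250% relative to neutral control wells; inactive = the rest, any valid replicate at or below 250%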;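 note: OY570 slx delta 5 strain wells were the positive control but not used for scaling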
KCNQ1 inh valid: reconfirmed blocker of the human KCNQ1 potassium channel; AID 588353; hit rate 93% among 1,600; shares compounds with KCNQ1 block; inhibition, % at 10 µM; KCNQ1 cell line, FluxOR thallium flux fluorescence;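 active = primary screen active, with duplicate mean exceeding buffer control mean plus 3 SD of buffer wells, cut at about 28% in these data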;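 note: 0% = buffer control ratio and 100% = XE991 inhibitor control ratio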
CHO Tl flux: KCNQ1 inhibitor counter-screen hit in parental CHO cells; hit rate 21% among 1,600; shares compounds with KCNQ1 block; fluorescence ratio (Tl flux) at 10 µM; parental CHO-K1, FluxOR thallium flux fluorescence ratio; stronger effect = lower value; zero means no signal rise above baseline;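 active = mean of duplicate thallium-flux fluorescence ratios in parental host cells more than 5 SD below the buffer control mean, cut at about 0.38 in these data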;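 note: ratio is peak minus minimum fluorescence divided by baseline fluorescence; actives read low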
KCNQ1 ephys val: human KCNQ1 inhibition validated by electrophysiology; AID 624120; shares compounds with KCNQ1 block; calls only at 10 µM; hit rate 20% among 490; KCNQ1-CHO cells, automated patch clamp current;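 active = KCNQ1 current drop exceeding 3 SD of negative control wells, seen in both duplicate runs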;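 note: steady state current during a 2 s step from -80 to +40 mV; negative values mean current inhibition and positive values mean potentiation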
KCNQ2 inh: selectivity of KCNQ1 inhibitors: inhibition of rat KCNQ2 channel. shares compounds with KCNQ1 block. AID 651746. inhibition, % at 10 µM. KCNQ2 cells, FluxOR thallium flux fluorescence. hit rate 71% among 1,600;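 active = mean percent inhibition of the KCNQ2 thallium signal more than 5 SD above the buffer-only control wells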;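 note: KCNQ2 expressed in CHO cells; 0% = buffer control wells and 100% = XE-991 inhibitor control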
KCNQ1-KCNE1 inh: selectivity of KCNQ1 inhibitors: inhibition of human KCNQ1/KCNE1 channel; KCNQ1/KCNE1 cells, FluxOR thallium flux fluorescence; inhibition, % at 10 µM; hit rate 77% among 1,600; shares compounds with KCNQ1 block;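 active = mean percent inhibition of duplicate wells above the buffer-only control mean plus 3 SD of those controls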;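 note: 0% = buffer only wells and 100% = XE-991 inhibitor control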
* = called active by the depositor.

O=S(=O)(Nc1c(O)ccc2ccccc12)c1ccccc1 was read as KCNQ1 act inactive, KCNQ1 block 11*, hERG protect -10.6, AI-2 QS mod 1.7, SUMO Mot1 rescue -14.5, KCNQ1 inh valid 55.5*, CHO Tl flux 0.534, KCNQ2 inh inactive and KCNQ1-KCNE1 inh 89.5%*.
c1ccc(CN2C3=NCCN3c3ccccc32)cc1 was read as KCNQ1 act inactive, KCNQ1 block inactive, KCC2 mod 0.00538, hERG protect -5.5, AI-2 QS mod 15.4 and SUMO Mot1 rescue -1.6.
`Cc1cc(C)cc(OCC(=O)NNC(=O)c2ccccn2)c1` gave SUMO Mot1 rescue 206.4.
For COc1ccccc1CNC(=O)[C@H](NC(=O)C1CCN(C(=O)[C@@H](N)CCSC)CC1)C(C)C the results were KCNQ1 act inactive, KCNQ1 block inactive, hERG protect -4.2, AI-2 QS mod 11.0 and SUMO Mot1 rescue -16.5.
`COC(=O)CSc1nnc(CNS(=O)(=O)c2ccc(C)cc2)n1C` gave KCNQ1 act inactive, KCNQ1 block inactive, KCC2 mod -0.0928, hERG protect -8.7, AI-2 QS mod 39.7 and SUMO Mot1 rescue 0.1.
Screening Cc1ccc(-c2c(C(=O)O)c(C(=O)O)c3n2CCC3)cc1 returned KCNQ1 act inactive, KCNQ1 block inactive, KCC2 mod -0.22, hERG protect -3.8, AI-2 QS mod 13.2 and SUMO Mot1 rescue 31.9.
COc1ccc(-c2nc3ccccc3n2Cc2ccccc2)cc1 was read as KCNQ1 act inactive, KCNQ1 block inactive, KCC2 mod -0.242, hERG protect -9.1, AI-2 QS mod 26.9 and SUMO Mot1 rescue 6.5.
Screening CCCCOc1ccc(C)cc1CN(CCO)CCO returned KCNQ1 act inactive, KCNQ1 block inactive, KCC2 mod -0.368, hERG protect -5.9, AI-2 QS mod 37.9 and SUMO Mot1 rescue -0.5.
Screening O=C(CC1C(=O)N(c2ccccc2)C(=S)N1c1ccccc1)c1ccc(Br)cc1 (stereo not given) returned KCNQ1 act inactive, KCNQ1 block 6*, KCC2 mod 0.201, hERG protect -15.5, AI-2 QS mod 12.1, SUMO Mot1 rescue -7.3, KCNQ1 inh valid 65.0*, CHO Tl flux 0.44, KCNQ2 inh 97.0%* and KCNQ1-KCNE1 inh 68.5%*.
`CC(C)Cn1c2c(c(O)c(C(=O)Nc3nccs3)c1=O)CCCC2` gave KCNQ1 act inactive, KCNQ1 block 7*, KCC2 mod 2.28, hERG protect -5.8, AI-2 QS mod 14.3, SUMO Mot1 rescue 298.8, KCNQ1 inh valid 100.0*, CHO Tl flux 0.448, KCNQ1 ephys val inactive, KCNQ2 inh 112.3%* and KCNQ1-KCNE1 inh 165.5%*.
Cc1cc(C)c(C#N)c(SCSCc2ccccc2)n1 was read as KCNQ1 act inactive, KCNQ1 block 6*, KCC2 mod -0.247, hERG protect -17.6, AI-2 QS mod 14.1, SUMO Mot1 rescue 5.9, KCNQ1 inh valid 85.5*, CHO Tl flux 0.38*, KCNQ2 inh 110.0%* and KCNQ1-KCNE1 inh 125.0%*.
CCOc1ccc(OCC)c(-c2c(=O)n(OCc3ccccc3Br)c3ccccc3[n+]2[O-])c1 was read as KCNQ1 act inactive, KCNQ1 block inactive, hERG protect -8.4, AI-2 QS mod 12.9 and SUMO Mot1 rescue -11.1.
Screening COc1ccccc1NC(=O)C(C)OC(=O)C1CCC(C(C)(C)C)CC1 (stereo not given) returned KCNQ1 act inactive, KCNQ1 block 7*, hERG protect -5.3, AI-2 QS mod -18.7, SUMO Mot1 rescue -5.7, KCNQ1 inh valid 121.5*, CHO Tl flux 0.493, KCNQ1 ephys val inactive, KCNQ2 inh 82.7%* and KCNQ1-KCNE1 inh 156.0%*.
COc1ccc(-c2cc(-c3ccccc3)nc(Cl)n2)cc1OC was read as KCNQ1 act inactive, KCNQ1 block 8*, hERG protect -5.5, AI-2 QS mod 39.5, SUMO Mot1 rescue 139.0, KCNQ1 inh valid 131.0*, CHO Tl flux 0.45, KCNQ1 ephys val inactive, KCNQ2 inh 128.0%* and KCNQ1-KCNE1 inh 166.0%*.
For Cn1c(=O)c2[nH]c(-c3ccccc3Cl)c(O)c2n(C)c1=O the results were KCNQ1 act inactive, KCNQ1 block 6*, KCC2 mod -0.342, hERG protect -4.7, AI-2 QS mod 16.0, SUMO Mot1 rescue -11.6, KCNQ1 inh valid 82.0*, CHO Tl flux 0.409, KCNQ2 inh inactive and KCNQ1-KCNE1 inh 97.5%*.
`COC(=O)CSc1nnc(SCc2ccc(Cl)cc2)s1` gave KCNQ1 act inactive, KCNQ1 block inactive, KCC2 mod -1.23, hERG protect -10.8, AI-2 QS mod -38.0 and SUMO Mot1 rescue 0.2.
Screening Cc1cccc(NC(=O)C(c2ccccc2Cl)N2CCOCC2)c1 (stereo not given) returned KCNQ1 act inactive, KCNQ1 block inactive, KCC2 mod -0.249, hERG protect -11.8, AI-2 QS mod 10.6 and SUMO Mot1 rescue -2.6.
`CC1=CC(C)(C)N=C(Nc2nc(C)c3cc(C)cc(C)c3n2)N1` gave KCNQ1 act inactive, KCNQ1 block 6*, KCC2 mod 0.833, hERG protect -24.4, AI-2 QS mod 31.6, SUMO Mot1 rescue -14.4, KCNQ1 inh valid 79.0*, CHO Tl flux 0.513, KCNQ2 inh 70.0%* and KCNQ1-KCNE1 inh 59.0%*.
`COc1ccc(S(=O)(=O)N2CCN(c3cccc(C)c3C)CC2)cc1` gave KCNQ1 act inactive, KCNQ1 block 9*, KCC2 mod -0.283, hERG protect -9.4, AI-2 QS mod 30.2, SUMO Mot1 rescue -12.8, KCNQ1 inh valid active, CHO Tl flux 0.349*, KCNQ2 inh inactive and KCNQ1-KCNE1 inh inactive.
`CN(C)C(=O)CSc1nnc(-c2ccc(S(=O)(=O)N3CCCC3)cc2)n1C` gave KCNQ1 act inactive, KCNQ1 block inactive, hERG protect -6.8, AI-2 QS mod 11.4 and SUMO Mot1 rescue -8.2.
